Laboratory results from ChEMBL document CHEMBL1255333, “Comparison of the in vitro efficacies of moxifloxacin and amoxicillin against Listeria monocytogenes” (2008).
Active and inactive are the calls of the source.

Assays:
Listeria monocytogenes [1] = experiment: Antibacterial activity against extracellular Listeria monocytogenes EGDe at 400 times of MIC by time-kill study; type: functional, organism-based
Procedure, shortened: (§1)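 EGDe inoculum of 5 x 10^8 bacteria in Mueller-Hinton broth at 37°C. Antibiotic was added at 1x, 4x, 8x or 400x MIC. Counts were done in triplicate at set times by plating serial 10-fold dilutions on BHI agar, with or without 2 µg/ml moxifloxacin, for 48 h. Results are CFU/ml, means ± SE of three experiments. Bactericidal was defined as a >3-log10 drop at 24 h.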

Listeria monocytogenes [2] = experiment: Antibacterial activity against intracellular Listeria monocytogenes EGDe infected in bone marrow-derived BALB/c mouse macrophage assessed as prevention of bacterial release and spread of infection by preventing macrophage lysis after 24 hrs; type: functional, organism-based
Listeria monocytogenes [3] = experiment: Antibacterial activity against intracellular Listeria monocytogenes EGDe infected in bone marrow-derived BALB/c mouse macrophage assessed as reduction in the number of infected macrophages after 3 hrs; type: functional, organism-based
Procedure, shortened: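 Infected BALB/c bone marrow macrophages were stained with May-Grunwald-Giemsa and examined microscopically to determine the infection rate. Observations were made at 3, 6 and 24 h of exposure to antibiotic at 1x MIC or Cmax, or with no antibiotic.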

Listeria monocytogenes [4] = experiment: Antibacterial activity against extracellular Listeria monocytogenes EGDe at four times of MIC by time-kill study; type: functional, organism-based; procedure, shortened: as §1
Listeria monocytogenes [5] = experiment: Antibacterial activity against intracellular Listeria monocytogenes EGDe infected in bone marrow-derived BALB/c mouse macrophage assessed as reduction in the formation of filopodium-like projections at >= MIC after 48 hrs by microscopy; type: functional, organism-based
Listeria monocytogenes [6] = experiment: Antibacterial activity against extracellular Listeria monocytogenes EGDe at MIC by time-kill study; type: functional, organism-based; procedure, shortened: as §1
Listeria monocytogenes [7] = experiment: Antibacterial activity against intracellular Listeria monocytogenes EGDe infected in bone marrow-derived BALB/c mouse macrophage assessed as reduction in bacterial count at four-eitght times of MIC after 3 hrs; type: functional, organism-based
Procedure, shortened: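 Bone marrow macrophages from BALB/c mice (7-8 weeks) were differentiated for 7 days in RPMI 1640 with 10% decomplemented FCS and 10% L-cell medium, at 37°C and 10% CO2. Cells at 3 x 10^5/ml were infected for 15 min at a bacteria:macrophage ratio of 10:1, washed, and preincubated for 45 min. They were then given antibiotic for up to 24 h, lysed in 0.1% Triton X-100, and plated in triplicate. Results are CFU/well, means ± SE of three experiments.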

Listeria monocytogenes [8] = experiment: Antibacterial activity against extracellular Listeria monocytogenes EGDe assessed as reduction in bacterial count at eight times of MIC after 6 hrs by time-kill study; type: functional; procedure, shortened: as §1
Listeria monocytogenes [9] = experiment: Antibacterial activity against extracellular Listeria monocytogenes EGDe assessed as reduction in bacterial count at four times of MIC after 6 hrs by time-kill study; type: functional; procedure, shortened: as §1
Listeria monocytogenes [10] = experiment: Antibacterial activity against intracellular Listeria monocytogenes EGDe infected in bone marrow-derived BALB/c mouse macrophage assessed as changes in morphology of intracellular bacteria observed to be ghostly, chained, and elongated at >= MIC after 48 hrs by microscopy; type: functional, organism-based
Listeria monocytogenes [11] = experiment: Antibacterial activity against extracellular Listeria monocytogenes EGDe assessed as reduction in bacterial count at four times of MIC after 24 hrs by time-kill study; type: functional, organism-based; procedure, shortened: as §1
Listeria monocytogenes [12] = experiment: Antibacterial activity against extracellular Listeria monocytogenes EGDe assessed as reduction in bacterial count at eight times of MIC after 24 hrs by time-kill study; type: functional, organism-based; procedure, shortened: as §1

| SMILES | Activity (Listeria monocytogenes [1]) | Activity (Listeria monocytogenes [2]) | Activity (Listeria monocytogenes [3]) | Activity (Listeria monocytogenes [4]) | Activity (Listeria monocytogenes [5]) | Activity (Listeria monocytogenes [6]) | Activity (Listeria monocytogenes [7]) | log10CFU/ml (Listeria monocytogenes [8]) | log10CFU/ml (Listeria monocytogenes [9]) | Activity (Listeria monocytogenes [10]) | Activity (Listeria monocytogenes [11]) | Activity (Listeria monocytogenes [12]) |
| --- | --- | --- | --- | --- | --- | --- | --- | --- | --- | --- | --- | --- |
| CC1(C)S[C@@H]2[C@H](NC(=O)[C@H](N)c3ccc(O)cc3)C(=O)N2[C@H]1C(=O)O | Active | inactive | inactive | Active | inactive | inactive | inactive |  |  |  |  |  |
| COc1c(N2C[C@@H]3CCCN[C@@H]3C2)c(F)cc2c(=O)c(C(=O)O)cn(C3CC3)c12 [MOXIFLOXACIN] |  | Active |  | Active | Active | inactive | Active | 3 | 3 | Active | Active | Active |
